Screening results as filed in PubChem BioAssay.
The list is not random: actives were taken first. Their share in the collection is about 2.6%.
SENP8 block-1: SENP8 protease inhibitors, primary screen, biochemical, luminescence; inhibition, % at 10 µM; purified SENP8, Z-RLRGG-aminoluciferin cleavage; 1.2% of 330,000 active; in the data active = inhibition above about 50%
Target sequence (Q96LD8 whole entry, looked up): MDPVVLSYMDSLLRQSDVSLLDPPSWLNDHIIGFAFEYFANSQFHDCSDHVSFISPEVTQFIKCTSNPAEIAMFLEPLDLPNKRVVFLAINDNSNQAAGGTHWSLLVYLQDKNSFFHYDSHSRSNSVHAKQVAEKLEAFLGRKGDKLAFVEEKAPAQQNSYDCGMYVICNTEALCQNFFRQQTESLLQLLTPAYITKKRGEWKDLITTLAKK
SENP1 inh: human SENP1 catalytic domain inhibitors, primary screen, biochemical, FRET, uHTS; inhibition, % at 10 µM; 0.21% of 360,000 active; recombinant SENP1 catalytic domain, CyPet-SUMO1-YPet FRET cleavage;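 active = inhibition at least 30% at 10 µM, raw YFP signal under a set limit, fluorescence ratio 0.5 to 1.5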;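 note: 0% = enzyme with DMSO and 100% = no enzyme wells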
Target sequence (Q9P0U3 419-644 limits assumed): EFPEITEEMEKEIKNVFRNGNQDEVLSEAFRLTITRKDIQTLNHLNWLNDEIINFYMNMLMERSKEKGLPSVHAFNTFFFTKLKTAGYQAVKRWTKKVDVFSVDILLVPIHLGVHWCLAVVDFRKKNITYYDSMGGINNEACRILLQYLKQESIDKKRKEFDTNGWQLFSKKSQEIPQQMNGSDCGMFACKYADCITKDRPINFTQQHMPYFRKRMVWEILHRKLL
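Test system: human SENP1 catalytic domain; medium: Tris pH 8 buffer plus EDTA, NaCl, BME, BSA, NP40, catalase; incubation: 50 min reaction at room temperature; technique: FRET, CFP and YFP emission; controls: no-enzyme low control and enzyme-plus-DMSO high control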
Platelet DG rel: inhibitors of platelet dense granule secretion, primary screen, cell-based, MLPCN, human platelets; inhibition, %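 (compounds screened at 7.5 µM in platelet-rich plasma)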; human platelet-rich plasma, SFLLRN dense granule ATP release, luminescence; 0.22% of 300,000 active; AID 1663, 2009;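 active = mean replicate score, as percent of positive control, at or above 50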
SENP7 inh: SENP7 protease inhibitors, primary screen, biochemical, luminescence, uHTS; Sentrin-specific protease 7 (Homo sapiens), Q9BQF6; recombinant SENP7, Z-RLRGG-aminoluciferin luminescence, 40 min; inhibition, % at 5 µM; 1.5% of 330,000 active; AID 434973, 2010;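 active = inhibition above about 50% at the single test dose, limit read from the data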;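 note: plate controls were DMSO with enzyme for no effect and no enzyme buffer wells for full effect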
SENP8 block-2: human SENP8 protease inhibitors, primary screen, biochemical, fluorescence, Nedd8 protein substrate, uHTS | recombinant SENP8 | 0.64% of 360,000 active | AID 602440, 2012 | inhibition, % at 20 µM; in the data active = inhibition mostly above about 40%, no sharp cut-off; inactive = mostly below about 27%
SENP6 block: SENP6 protease inhibitors, primary screen, biochemical, luminescence, uHTS | 1.8% of 330,000 active | inhibition, % at 10 µM | Recombinant SENP6 catalytic domain, aminoluciferin luminescence;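 active = inhibition above about 50% at the single tested dose, limit read from the data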;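 note: plate controls were DMSO wells with enzyme for no effect and DMSO wells lacking enzyme for full effect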
SENP8 confirm: SENP8 protease inhibitors, retest, confirmation, biochemical, luminescence, single concentration. shares compounds with SENP7 inh. Recombinant SENP8, Z-RLRGG-aminoluciferin luminescence, 60 min. inhibition, % at 12.5 µM. 40% of 6,200 active. AID 488912, 2010;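 active = mean inhibition across replicates above about 50%, limit read from the data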
SENP6 conf: SENP6 protease inhibitors, confirmation, biochemical, luminescence, single concentration; shares compounds with SENP7 inh; inhibition, % at 12.5 µM; recombinant SENP6, Z-RLRGG-aminoluciferin luminescence; 58% of 6,200 active
SENP7 conf: SENP7 protease inhibitors, retest, confirmation, biochemical, luminescence, single concentration. shares compounds with SENP7 inh. recombinant SENP7, Z-RLRGG-aminoluciferin luminescence, 40 min. inhibition, % at 12.5 µM. 69% of 6,200 active. AID 488917, 2010
Casp3 select: caspase-3 protease inhibitors, confirmation, selectivity assay for SENP inhibitor project, biochemical, single concentration; shares compounds with SENP7 inh; purified caspase-3, Z-DEVD-aminoluciferin luminescence, 60 min; inhibition, % at 12.5 µM; 60% of 6,200 active; AID 488918, 2010;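 active = mean inhibition above about 50%, limit read from the data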;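 note: plate controls were enzyme with DMSO for no effect and wells without caspase-3 for full effect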
Target sequence (P42574 28-227 limits assumed): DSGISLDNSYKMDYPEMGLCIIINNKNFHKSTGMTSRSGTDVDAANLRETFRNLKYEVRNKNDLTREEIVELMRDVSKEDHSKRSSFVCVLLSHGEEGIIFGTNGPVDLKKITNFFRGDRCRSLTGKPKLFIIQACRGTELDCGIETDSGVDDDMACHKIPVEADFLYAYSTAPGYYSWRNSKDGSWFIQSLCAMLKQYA
SENP luc ctr: interferes with luciferase luminescence in SENP counter-screen; shares compounds with SENP7 inh; Pre-incubated SENP8/Z-RLRGG-aminoluciferin, luciferase luminescence interference; inhibition, % at 12.5 µM; 39% of 6,200 active;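 active = mean inhibition above about 50% when retested at one dose, limit read from the data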;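 note: plate controls were DMSO wells with completed reaction for no effect and substrate without enzyme for full effect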
* = called active by the depositor; . = no result given.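 Rule for the calls, unless noted: active = mean inhibition above about 50% in the one-dose retest (limit read from the data); inactive = the rest.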

SMILES | SENP8 block-1 | SENP1 inh | Platelet DG rel | SENP7 inh | SENP8 block-2 | SENP6 block | SENP8 confirm | SENP6 conf | SENP7 conf | Casp3 select | SENP luc ctr
COC(=O)c1ccsc1NC(=O)CCc1ccccc1 | 87* | 3 | 8 | 87* | 2 | 88* | 90* | 91* | 100* | 91* | 66*
Cc1cc(C)c[n+](C2=C([O-])c3ccccc3C(=O)/C2=N\S(=O)(=O)c2cccs2)c1 | 21 | 0 | -7 | 15 | 75* | 55* | 40 | 59* | 22 | -4 | -8
COc1ccc(N=Nc2c(C)[nH][nH]c2=O)cc1 | 36 | 8 | 3 | 64* | 31 | 69* | 50* | 52* | 84* | 80* | 53*
O=C(c1cc(-c2cccc(O)c2)on1)N1CCCC1 | 17 | -5 | 8 | 18 | 15 | 50* | 45 | 40 | 78* | 70* | 38
O=C(CCN1C(=O)/C(=C/c2ccccc2Cl)SC1=S)Nc1cccnc1 | 5 | 5 | 11 | 1 | 23 | 4 | . | . | . | . | .
Cc1cccc(C(=O)NC2CCCCCCC2)c1 | -13 | -2 | -4 | 5 | 12 | 11 | . | . | . | . | .
CC(C)(C)OC(=O)N[C@@H](C(=O)OC(C)(C)C)c1ccc(Br)cc1 | 0 | -3 | . | -7 | 4 | 0 | . | . | . | . | .
CCCSc1ccc(C(=O)Nc2ccc(F)cc2F)cn1 | 36 | 3 | 13 | 68* | 14 | 52* | 1 | -1 | 19 | 22 | -7
O=C(CCS(=O)(=O)Cc1ccccc1)Nc1ncc([N+](=O)[O-])s1 | 84* | -12 | 4 | 83* | 7 | 88* | -1 | 83* | 97* | 71* | 82*
CCc1cc(C(=O)NNC(=S)Nc2cccc(C)c2)cs1 | 39 | 0 | 0 | 56* | 13 | 75* | 25 | 25 | 8 | 9 | 19
CSc1ccc(/C=C2\C(=N)N3N=C(CC(=O)N4CCCCC4)SC3=NC2=O)cc1 | -4 | 1 | 2 | -8 | -34 | -14 | . | . | . | . | .
CCN(CC)c1ccc(/C=N/NC(=O)c2ccco2)cc1 | . | -53 | 2 | . | -409 | . | . | . | . | . | .
Cc1c(NC(=O)c2cc3c(s2)CCCC3)c(=O)n(-c2ccccc2)n1C | 61* | 1 | 1 | 2 | 10 | 17 | 11 | 9 | 8 | 4 | 4
CSCCC(NC(=O)c1ccccc1)C(=O)OCC(=O)Nc1ccc(C)c(Cl)c1 (stereo unspecified) | 2 | -1 | -2 | 6 | 3 | -6 | . | . | . | . | .
COc1ccc(CCn2c(N)c(C(=O)NCc3ccco3)c3nc4ccccc4nc32)cc1OC | 38 | -53 | -1 | 35 | -315 | 70* | 15 | 10 | 2 | -1 | -1
Cc1ccc(NC(=O)CCCCCN2C(=O)[C@@H]3Cc4ccccc4CN3C2=O)c(C)c1 | 0 | -1 | -4 | -10 | 5 | 5 | . | . | . | . | .
Cc1nc([N+](=O)[O-])c(Sc2nc3ccccc3n2C)n1Cc1ccccc1 | -6 | -13 | 1 | -3 | 26 | -13 | . | . | . | . | .
CC(C)c1ccc(CC(=O)N2CCC2(C)C(=O)NS(=O)(=O)c2ccc(Cl)s2)cc1 (stereo unspecified) | . | 1 | . | . | 8 | . | . | . | . | . | .
O=C(CSc1ncnc2ccccc12)c1cccs1 | 8 | -176 | 2 | 56* | 2 | -66 | 30 | 52* | 87* | 27 | 7
CCSc1nnc(Cc2cc(=O)[nH]c(=O)[nH]2)n1-c1cc(C)ccc1C | -6 | 3 | 15 | 15 | 16 | 53* | -4 | -1 | -6 | -5 | -4
COc1ccc(/C=C2/SC(=S)N(CCCC(=O)N3CCN(C)CC3)C2=O)cc1 | 54* | -32 | 7 | 69* | 16 | 65* | 58* | 60* | 86* | 67* | 69*
O=C(Nc1ccc2c(c1)OCCO2)C(c1ccccc1)n1c(=O)c(-c2cc3ccccc3[nH]2)nc2ccccc21 (stereo unspecified) | . | -18 | . | . | -402 | . | . | . | . | . | .
O=c1[nH][nH]c2cc([N+](=O)[O-])ccc12 | . | 1 | . | . | 9 | . | . | . | . | . | .
Cc1cc(C(=O)c2ccccc2)cc(C)c1O | . | 4 | . | . | 13 | . | . | . | . | . | .
Cc1ccsc1/C=N/N=C/c1sccc1C | 95* | 1 | 17 | 98* | 17 | -5 | -12 | 98* | 103* | 86* | 87*
SMILES | SENP8 block-1 | SENP1 inh | Platelet DG rel | SENP7 inh | SENP8 block-2 | SENP6 block | SENP8 confirm | SENP6 conf | SENP7 conf | Casp3 select | SENP luc ctr
CCOc1ccc(Nc2ccc([N+](=O)[O-])c3nonc23)cc1 | 65* | 7 | 1 | 37 | 39 | 71* | 64* | 60* | 84* | 61* | 65*
Cc1c(N2C(=O)/C(=C/c3ccccc3)SC2=S)c(=O)n(-c2ccccc2)n1C | 1 | 0 | -2 | 13 | 24 | -10 | . | . | . | . | .
CCc1ccc2cccc3c2c1N=CN3C | 41 | -7 | 16 | 27 | 84* | 57* | 15 | 21 | 15 | 3 | 3
CCS(=O)(=O)Nc1cccc(C2=NN(S(=O)(=O)c3ccc(C)cc3)C(c3cccs3)C2)c1 (stereo unspecified) | 5 | -6 | 2 | 3 | 6 | 16 | . | . | . | . | .
c1ccc(OCCSc2nnc3sc4ccccc4n23)cc1 | 68* | 1 | 3 | 16 | 14 | 80* | -5 | 68* | 88* | 78* | 75*
CSc1cccc(NC(=O)Nc2ccc(Cl)cc2)c1 | -1 | 4 | -5 | 0 | 23 | -19 | . | . | . | . | .
